The source of these data is ChEMBL document CHEMBL1133191, “Non-amidine-containing 1,2-dibenzamidobenzene inhibitors of human factor Xa with potent anticoagulant and antithrombotic activity” (J Med Chem, 2000).

For one assay, the species on record is Homo sapiens. As to the kind of experiment: Prothrombin time activity, concentration required to double the time of clot formation in the prothrombin time assay. Format: functional. An outline of the steps:
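Prothrombin time clotting assay run as described in a cited reference. The value is the compound concentration (μM) that doubles the time to clot formation. It is the mean of at least three separate experiments, with standard deviation under 20%.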

The target of assay [1] is Coagulation factor X (Homo sapiens) (UniProt P00742). As to the kind of experiment: Binding affinity for human Coagulation factor X. In short, it runs like this:
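Apparent association constant with human factor Xa, determined by the method the paper cites. Each value is the mean of at least three separate experiments, with standard deviation under 20%.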

Assay [2] concerns the target Coagulation factor XI (Homo sapiens) (UniProt P03951). Nature of the assay: Measured for apparent association constant (binding affinity) for Coagulation factor XI.
Assay [3] addresses T1, Serine protease 1 (Bos taurus) (UniProt P00760).
T1 sequence (whole entry): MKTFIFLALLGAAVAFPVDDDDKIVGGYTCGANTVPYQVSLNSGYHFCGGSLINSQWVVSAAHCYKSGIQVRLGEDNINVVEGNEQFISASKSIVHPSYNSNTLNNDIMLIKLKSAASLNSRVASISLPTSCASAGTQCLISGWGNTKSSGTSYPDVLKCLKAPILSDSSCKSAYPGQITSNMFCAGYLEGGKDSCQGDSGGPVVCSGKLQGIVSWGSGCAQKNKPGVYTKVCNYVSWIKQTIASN
Nature of the assay: Measured for apparent association constant (binding affinity) for trypsin (bovine).

For assay [4], the target named is Urokinase-type plasminogen activator (Homo sapiens) (UniProt P00749). Nature of the assay: Measured for apparent association constant (binding affinity) for Urokinase-type plasminogen activator.
Assay [5] is described as follows: Measured for apparent association constant (binding affinity) for Factor IIa.
Assay [6] addresses T2, Coagulation factor XII (Homo sapiens) (UniProt P00748).
T2 sequence (whole entry): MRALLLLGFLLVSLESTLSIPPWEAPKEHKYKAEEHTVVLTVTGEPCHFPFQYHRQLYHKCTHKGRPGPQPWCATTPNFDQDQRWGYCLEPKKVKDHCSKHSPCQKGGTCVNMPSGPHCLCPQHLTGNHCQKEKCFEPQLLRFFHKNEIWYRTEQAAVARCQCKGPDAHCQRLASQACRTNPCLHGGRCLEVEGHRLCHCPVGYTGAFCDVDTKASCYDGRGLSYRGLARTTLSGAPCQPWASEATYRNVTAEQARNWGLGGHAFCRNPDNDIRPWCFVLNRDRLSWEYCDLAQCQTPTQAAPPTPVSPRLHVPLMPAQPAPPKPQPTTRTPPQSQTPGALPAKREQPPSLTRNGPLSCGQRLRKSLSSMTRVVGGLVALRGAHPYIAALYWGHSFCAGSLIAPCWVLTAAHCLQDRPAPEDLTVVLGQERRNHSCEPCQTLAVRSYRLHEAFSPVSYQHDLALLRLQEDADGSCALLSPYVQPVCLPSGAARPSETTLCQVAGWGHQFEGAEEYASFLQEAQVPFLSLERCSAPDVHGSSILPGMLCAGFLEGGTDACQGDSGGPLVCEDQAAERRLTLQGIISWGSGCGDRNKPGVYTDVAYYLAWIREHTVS
Nature of the assay: Measured for apparent association constant (binding affinity) for Coagulation factor XII.

In assay [7] the target is Plasminogen (Homo sapiens) (UniProt P00747). Nature of the assay: Measured for apparent association constant (binding affinity) for plasmin.
Sequence of Plasminogen (Homo sapiens) (P00747 whole entry, looked up): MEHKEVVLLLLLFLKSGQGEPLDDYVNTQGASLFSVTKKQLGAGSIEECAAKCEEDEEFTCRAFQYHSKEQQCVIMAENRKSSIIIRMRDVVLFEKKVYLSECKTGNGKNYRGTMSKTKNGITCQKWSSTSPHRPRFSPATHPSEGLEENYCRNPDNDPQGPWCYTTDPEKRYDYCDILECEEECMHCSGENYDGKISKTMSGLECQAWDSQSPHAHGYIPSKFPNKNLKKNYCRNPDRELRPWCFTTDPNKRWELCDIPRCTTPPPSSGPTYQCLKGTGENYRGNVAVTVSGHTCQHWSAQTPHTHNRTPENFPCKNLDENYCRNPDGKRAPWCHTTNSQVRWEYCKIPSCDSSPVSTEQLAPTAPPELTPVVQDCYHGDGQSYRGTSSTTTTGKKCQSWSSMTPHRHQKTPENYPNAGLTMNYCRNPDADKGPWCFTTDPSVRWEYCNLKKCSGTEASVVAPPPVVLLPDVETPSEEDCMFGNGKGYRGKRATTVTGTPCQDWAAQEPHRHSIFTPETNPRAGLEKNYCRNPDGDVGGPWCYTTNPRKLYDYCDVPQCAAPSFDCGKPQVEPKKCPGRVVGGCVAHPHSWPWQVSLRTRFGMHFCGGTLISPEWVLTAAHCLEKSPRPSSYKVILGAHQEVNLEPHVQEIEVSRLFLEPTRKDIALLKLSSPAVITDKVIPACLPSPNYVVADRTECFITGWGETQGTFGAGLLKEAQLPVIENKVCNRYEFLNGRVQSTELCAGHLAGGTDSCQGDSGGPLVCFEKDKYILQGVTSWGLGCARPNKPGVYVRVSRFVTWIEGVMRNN
Assay [8] concerns the target Tissue-type plasminogen activator (Homo sapiens) (UniProt P00750). Nature of the assay: Measured for apparent association constant (binding affinity) for Tissue type plasminogen activator.
Assay [9] has as its target Vitamin K-dependent protein C (Homo sapiens) (UniProt P04070). As to the kind of experiment: Measured for apparent association constant (binding affinity) for activated protein C.
Assay [10] deals with Prothrombin (Homo sapiens) (UniProt P00734). Nature of the assay: Measured for apparent association constant (binding affinity) for Coagulation factor II.

Sequence of Coagulation factor X (Homo sapiens) (P00742 41-179 limits assumed): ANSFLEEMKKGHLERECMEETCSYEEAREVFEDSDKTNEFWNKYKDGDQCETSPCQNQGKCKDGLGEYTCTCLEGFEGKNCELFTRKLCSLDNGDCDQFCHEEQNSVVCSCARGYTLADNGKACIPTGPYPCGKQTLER
Sequence of Coagulation factor X (Homo sapiens) (P00742 235-488 limits assumed): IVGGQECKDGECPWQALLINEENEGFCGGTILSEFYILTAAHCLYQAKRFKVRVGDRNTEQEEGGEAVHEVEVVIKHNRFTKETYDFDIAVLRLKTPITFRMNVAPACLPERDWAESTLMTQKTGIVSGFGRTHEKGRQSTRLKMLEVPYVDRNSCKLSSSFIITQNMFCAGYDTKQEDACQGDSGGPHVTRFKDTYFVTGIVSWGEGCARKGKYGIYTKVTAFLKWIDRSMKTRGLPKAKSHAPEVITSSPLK
Sequence of Coagulation factor XI (Homo sapiens) (P03951 19-387 limits assumed): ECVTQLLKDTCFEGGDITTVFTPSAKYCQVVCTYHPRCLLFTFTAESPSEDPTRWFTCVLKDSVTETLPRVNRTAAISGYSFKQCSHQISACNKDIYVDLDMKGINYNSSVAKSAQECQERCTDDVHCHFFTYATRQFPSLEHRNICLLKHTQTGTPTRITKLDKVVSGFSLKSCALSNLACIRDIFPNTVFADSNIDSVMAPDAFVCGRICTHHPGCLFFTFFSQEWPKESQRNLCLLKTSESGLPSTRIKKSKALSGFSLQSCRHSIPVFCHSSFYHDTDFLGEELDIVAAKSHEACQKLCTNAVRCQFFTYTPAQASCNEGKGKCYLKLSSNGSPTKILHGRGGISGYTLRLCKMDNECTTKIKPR
Sequence of Coagulation factor XI (Homo sapiens) (P03951 388-625 limits assumed): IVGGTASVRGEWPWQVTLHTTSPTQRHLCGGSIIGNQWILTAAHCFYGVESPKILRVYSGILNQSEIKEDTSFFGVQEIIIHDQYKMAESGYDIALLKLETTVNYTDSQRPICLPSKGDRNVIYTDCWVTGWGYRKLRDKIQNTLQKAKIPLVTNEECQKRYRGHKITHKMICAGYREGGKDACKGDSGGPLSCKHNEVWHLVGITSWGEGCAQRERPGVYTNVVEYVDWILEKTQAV
Sequence of Vitamin K-dependent protein C (Homo sapiens) (P04070 43-197 limits assumed): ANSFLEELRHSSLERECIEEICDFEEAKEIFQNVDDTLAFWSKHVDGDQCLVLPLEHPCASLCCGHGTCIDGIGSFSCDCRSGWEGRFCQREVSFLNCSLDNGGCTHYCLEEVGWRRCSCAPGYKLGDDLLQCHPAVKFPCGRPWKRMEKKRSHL
Sequence of Vitamin K-dependent protein C (Homo sapiens) (P04070 212-461 limits assumed): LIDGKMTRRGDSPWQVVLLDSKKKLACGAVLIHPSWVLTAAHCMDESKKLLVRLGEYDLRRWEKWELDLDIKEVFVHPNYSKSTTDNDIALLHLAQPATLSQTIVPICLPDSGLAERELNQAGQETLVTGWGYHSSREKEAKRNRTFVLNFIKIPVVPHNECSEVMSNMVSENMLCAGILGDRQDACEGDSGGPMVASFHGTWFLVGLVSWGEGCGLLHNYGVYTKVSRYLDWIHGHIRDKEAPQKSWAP
Sequence of Tissue-type plasminogen activator (Homo sapiens) (P00750 36-562 limits assumed): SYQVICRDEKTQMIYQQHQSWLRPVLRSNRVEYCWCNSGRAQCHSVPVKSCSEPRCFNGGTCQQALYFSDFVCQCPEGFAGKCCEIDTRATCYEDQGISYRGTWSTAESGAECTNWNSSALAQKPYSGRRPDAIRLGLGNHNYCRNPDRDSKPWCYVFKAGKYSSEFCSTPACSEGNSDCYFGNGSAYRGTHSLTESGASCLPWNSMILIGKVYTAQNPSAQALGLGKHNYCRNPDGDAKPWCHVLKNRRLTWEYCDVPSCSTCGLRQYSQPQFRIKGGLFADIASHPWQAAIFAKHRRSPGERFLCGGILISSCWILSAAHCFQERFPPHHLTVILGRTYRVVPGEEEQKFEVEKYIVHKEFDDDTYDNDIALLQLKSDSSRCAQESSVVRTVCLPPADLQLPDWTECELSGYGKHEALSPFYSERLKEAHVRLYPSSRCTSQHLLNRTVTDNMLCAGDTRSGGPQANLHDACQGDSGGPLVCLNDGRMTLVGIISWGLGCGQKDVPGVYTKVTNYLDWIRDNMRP

Turning to `O=C(NCC1CCN(c2ccncc2)CC1)Nc1ccccc1NC(=O)c1ccccc1`, in the assay listed under Homo sapiens, the PT worked out at 6.2 µM. In addition, the K ass in assay [1] is 5.9e+06 l M-1.

For the compound `COc1ccc(C(=O)Nc2ccccc2NC(=O)c2ccc(-c3ccncc3)cc2)cc1`, the PT in the assay filed under Homo sapiens came out at 9.5 µM. In assay [1], the K ass was 9.2e+06 l M-1.

Compound `COc1ccc(C(=O)Nc2ccccc2NC(=O)OCC2CCN(c3ccncc3)CC2)cc1` displayed a PT in the assay filed under Homo sapiens of 1.9 µM. Further, in assay [1], the K ass was 2e+07 l M-1.

As to `COc1ccc(C(=O)Nc2ccccc2NC(=O)OCCC2CCN(c3ccncc3)CC2)cc1`, the PT in the assay listed under Homo sapiens is greater than 15 µM. In addition, the K ass in [1] is 2.5e+06 l M-1.

Compound `CCOc1ccc(C(=O)Nc2ccccc2NC(=O)NCC2CCN(c3ccncc3)CC2)cc1` gave a PT in the assay listed under Homo sapiens of 2.6 µM. Further, in [1], the K ass is 1.5e+07 l M-1.

With `COc1ccc(C(=O)Nc2ccccc2NC(=O)OC2CCN(c3ccncc3)CC2)cc1`, the PT in the assay listed under Homo sapiens was 2.6 µM. Besides, the K ass in assay [1] is 1.7e+07 l M-1.

`CC(C)(C)c1ccc(C(=O)Nc2cc(C(=O)O)ccc2NC(=O)c2cccc(C(=N)N)c2)cc1` registered a PT in the assay filed under Homo sapiens of 0.83 µM. For the same compound, the K ass in assay [1] was 4.7e+08 l M-1.

In the assay listed under Homo sapiens, `COc1ccc(C(=O)Nc2ccccc2NC(=O)NC2CCN(c3ccncc3)CC2)cc1` returned a PT of 2.4 µM. Also, the K ass in [1] is 1.2e+07 l M-1.

For the compound `CC(C)(C)c1ccc(C(=O)Nc2ccccc2NC(=O)NCC2CCN(c3ccncc3)CC2)cc1`, the K ass in assay [1] was 40000 l M-1.

`COc1ccc(C(=O)Nc2ccc(O)cc2NC(=O)c2ccc(C(C)(C)C)cc2)cc1` yielded a PT in the assay listed under Homo sapiens greater than 50 µM. For the same compound, the K ass in [1] was 6.6e+06 l M-1.

As to `COc1ccc(C(=O)Nc2ccccc2NC(=O)C2CCN(c3ccncc3)CC2)cc1`, in the assay listed under Homo sapiens, the PT was 9.7 µM. The K ass in [1] is 2.3e+06 l M-1.

On to `COc1ccc(C(=O)Nc2ccccc2NC(=O)NCC2CCN(c3ccncc3)CC2)cc1`, for which the K ass in assay [2] is < 10000 l M-1; in assay [3], < 10000 l M-1; in [4] it was < 10000 l M-1; in assay [5], < 10000 l M-1; in assay [6], < 10000 l M-1; in assay [1], 6.2e+07 l M-1. Besides, the K ass in [7], in assay [8] and in assay [9] was < 10000 l M-1 throughout. For the same compound, in the assay filed under Homo sapiens, the PT was determined as 0.96 µM.

In the case of `O=C(NCC1CCN(c2ccncc2)CC1)Nc1ccccc1NC(=O)c1ccc(Cl)cc1`, the K ass was < 10000 l M-1 in assay [2]; < 10000 l M-1 in assay [3]; < 10000 l M-1 in assay [4]; 60000 l M-1 in assay [10]; < 10000 l M-1 in assay [6]; 1e+08 l M-1 in [1]. Moreover, the K ass in [7] is 90000 l M-1; in assay [9], < 10000 l M-1. The same compound displayed a PT in the assay listed under Homo sapiens of 0.58 µM.
